Reference: ChEMBL document CHEMBL1125728, “Dopamine autoreceptor agonists as potential antipsychotics. 2. (Aminoalkoxy)-4H-1-benzopyran-4-ones” (J Med Chem, 1991)

Experiments:
Rattus norvegicus [1] = experiment: Percentage of rats showing signs of stereotyped behavior at 17 mg/kg peroral dose and followed 1 hr later by 10 mg/kg sc of SKF-38393 and animals observed for 60 min postdose before being; format: functional
Procedure, shortened: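 Part 2: oral dose given to naive rats, six per dose, followed 1 h later by SKF 38393 (10 mg/kg sc). Stereotypy (repetitive rearing, head-swaying, sniffing, licking, gnawing lasting ≥5 s) rated over 60 min. Reported as percent of rats affected.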

Rattus norvegicus [2] = experiment: Percentage of rats showing signs of stereotyped behavior at 30 mg/kg peroral dose and animals observed for 60 min postdose.; conditions: route oral
Rattus norvegicus [3] = experiment: Effect on DOPA accumulation level at an intraperitoneal dose of 30 mg/kg in rat.; format: functional
[4] = biological target: T1, Adrenergic receptor alpha-1 (Rattus norvegicus, UniProt P15823+P23944+P43140); experiment: Compound was tested for its inhibitory effect on the binding profile in Alpha-1 adrenergic receptor using [3H]prazosin in rat brain.; format: tissue-based
T1 sequence (P15823 whole entry): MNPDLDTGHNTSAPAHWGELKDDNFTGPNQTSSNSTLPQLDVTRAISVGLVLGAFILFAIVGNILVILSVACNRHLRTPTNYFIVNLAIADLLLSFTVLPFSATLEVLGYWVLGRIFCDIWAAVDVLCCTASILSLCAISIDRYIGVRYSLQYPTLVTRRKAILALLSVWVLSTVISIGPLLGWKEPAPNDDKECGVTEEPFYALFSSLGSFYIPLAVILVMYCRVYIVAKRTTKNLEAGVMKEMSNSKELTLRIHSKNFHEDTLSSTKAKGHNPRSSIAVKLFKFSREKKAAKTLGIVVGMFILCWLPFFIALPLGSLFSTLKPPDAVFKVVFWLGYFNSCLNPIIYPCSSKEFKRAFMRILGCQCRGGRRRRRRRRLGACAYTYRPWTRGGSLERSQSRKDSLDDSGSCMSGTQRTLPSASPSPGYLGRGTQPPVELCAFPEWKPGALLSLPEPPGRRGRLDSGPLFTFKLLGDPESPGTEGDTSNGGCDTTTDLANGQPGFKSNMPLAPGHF
T1 sequence (P23944 whole entry): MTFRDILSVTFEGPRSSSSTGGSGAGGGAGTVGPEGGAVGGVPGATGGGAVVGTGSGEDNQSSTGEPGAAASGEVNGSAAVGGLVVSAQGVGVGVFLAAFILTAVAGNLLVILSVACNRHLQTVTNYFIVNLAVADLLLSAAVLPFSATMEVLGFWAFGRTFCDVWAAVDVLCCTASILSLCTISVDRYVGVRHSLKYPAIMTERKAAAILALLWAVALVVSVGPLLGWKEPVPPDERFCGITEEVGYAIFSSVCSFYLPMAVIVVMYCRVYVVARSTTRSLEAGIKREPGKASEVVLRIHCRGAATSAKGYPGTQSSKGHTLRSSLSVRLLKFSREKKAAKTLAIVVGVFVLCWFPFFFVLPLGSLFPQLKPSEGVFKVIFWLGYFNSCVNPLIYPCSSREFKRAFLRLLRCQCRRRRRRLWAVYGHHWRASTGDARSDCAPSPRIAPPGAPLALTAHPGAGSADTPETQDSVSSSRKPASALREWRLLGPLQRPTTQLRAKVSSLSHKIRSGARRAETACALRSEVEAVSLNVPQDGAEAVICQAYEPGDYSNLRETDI
T1 sequence (P43140 whole entry): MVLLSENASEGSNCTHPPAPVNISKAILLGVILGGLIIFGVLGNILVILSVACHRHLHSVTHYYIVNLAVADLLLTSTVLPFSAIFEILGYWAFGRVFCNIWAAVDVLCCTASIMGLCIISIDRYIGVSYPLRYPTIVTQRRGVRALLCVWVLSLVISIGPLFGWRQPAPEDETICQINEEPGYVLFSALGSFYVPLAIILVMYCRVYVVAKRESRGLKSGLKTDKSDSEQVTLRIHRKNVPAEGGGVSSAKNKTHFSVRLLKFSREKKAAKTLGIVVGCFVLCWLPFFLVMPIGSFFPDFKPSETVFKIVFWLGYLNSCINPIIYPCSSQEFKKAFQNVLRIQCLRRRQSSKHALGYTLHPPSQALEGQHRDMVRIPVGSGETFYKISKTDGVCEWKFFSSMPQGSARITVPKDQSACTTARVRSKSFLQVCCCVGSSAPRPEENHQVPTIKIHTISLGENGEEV
Procedure, shortened: (§1)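 Rat brain receptor binding with the stated radioligands. IC50 obtained by nonlinear regression from four to five concentrations. [3H]flupenthixol and [3H]N-propylnorapomorphine values come from four independent determinations each, and the [3H]haloperidol value from two experiments. Remaining ligands were determined once.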

[5] = Compound tested for its liability for extrapyramidal side effects (EPS) in terms of no. of animals showing signs of EPS/no. of animals tested upon po administration at a dose of 80 mg/Kg; 0/3; format: functional
Dopamine receptor [6] = experiment: Compound was tested for its inhibitory effect on the binding profile in Dopamine receptor using [3H]N-propylnorapomorphine in rat brain.; format: tissue-based; procedure, shortened: as §1
[7] = Compound was tested for its inhibition of Sidman avoidance after peroral administration in Squirrel monkeys.; format: functional; conditions: po
Procedure, shortened: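 Sidman avoidance in mature squirrel monkeys, oral dosing. ED50 ± SEM generated from three doses, four animals per dose.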

Dopamine receptor [8] = experiment: Compound was tested for inhibitory binding activity against Dopamine receptor in rat striatal membranes using [3H]HAL as the radioligand.; format: cell membranes, Striatum, Membrane
Procedure, shortened: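 [3H]Haloperidol displacement from rat striatal DA receptors, run in duplicate. IC50 obtained by nonlinear regression from four to five concentrations.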

Rattus norvegicus [9] = experiment: Compound tested for its effective dose to inhibit rat locomotor activity after sc administration of the compound.; format: functional
Procedure, shortened: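 Rats dosed sc, with locomotor activity recorded for 30 min immediately after dosing. ED50 generated from four to five doses using 5–12 animals per dose, reported with ±95% confidence limits.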

Rattus norvegicus [10] = experiment: Compound tested for % reversal of DOPA accumulation at an intraperitoneal dose of 30 mg/kg.; format: functional
Procedure, shortened: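 Rats dosed 1 h before sacrifice, with GBL (750 mg/kg ip) at 30 min and NSD 1015 (100 mg/kg ip) at 25 min before sacrifice. Striatal DOPA measured by HPLC with electrochemical detection. Value is percent reversal of the GBL-induced DOPA rise.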

Rattus norvegicus [11] = experiment: Compound tested for % inhibition of DA neuronal firing at an intraperitoneal dose of 2.5 mg/kg.; format: functional; conditions: ip
D(2) dopamine receptor = D(2) dopamine receptor (Rattus norvegicus, UniProt P61169); experiment: Compound was tested for its inhibitory effect on the binding profile in Dopamine receptor D2 using [3H]haloperidol in rat brain.; format: tissue-based; procedure, shortened: as §1
Chain of D(2) dopamine receptor (P61169 whole entry): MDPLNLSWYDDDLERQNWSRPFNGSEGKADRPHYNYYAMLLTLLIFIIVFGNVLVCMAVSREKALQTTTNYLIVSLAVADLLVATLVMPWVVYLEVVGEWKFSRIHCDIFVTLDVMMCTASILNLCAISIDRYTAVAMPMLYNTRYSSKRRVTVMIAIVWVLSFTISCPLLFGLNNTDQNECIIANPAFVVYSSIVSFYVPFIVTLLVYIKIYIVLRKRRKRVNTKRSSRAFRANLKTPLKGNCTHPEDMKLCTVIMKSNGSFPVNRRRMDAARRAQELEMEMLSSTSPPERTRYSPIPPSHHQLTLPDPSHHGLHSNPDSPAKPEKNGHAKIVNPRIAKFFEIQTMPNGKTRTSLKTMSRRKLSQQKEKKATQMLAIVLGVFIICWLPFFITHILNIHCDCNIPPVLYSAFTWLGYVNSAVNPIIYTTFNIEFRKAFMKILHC

Mus musculus = experiment: Inhibition of mouse intraperitoneally.; format: functional; conditions: ip
Procedure, shortened: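 Inhibition of exploratory locomotor activity, scored together with motor coordination (ataxia). ED50 generated from four to five doses, with 5–12 animals per dose.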

D(1A) dopamine receptor = D(1A) dopamine receptor (Rattus norvegicus, UniProt P18901); experiment: Compound was tested for its inhibitory effect on the binding profile in Dopamine receptor D1 using [3H]flupenthixol in rat brain.; format: tissue-based; procedure, shortened: as §1
Chain of D(1A) dopamine receptor (P18901 whole entry): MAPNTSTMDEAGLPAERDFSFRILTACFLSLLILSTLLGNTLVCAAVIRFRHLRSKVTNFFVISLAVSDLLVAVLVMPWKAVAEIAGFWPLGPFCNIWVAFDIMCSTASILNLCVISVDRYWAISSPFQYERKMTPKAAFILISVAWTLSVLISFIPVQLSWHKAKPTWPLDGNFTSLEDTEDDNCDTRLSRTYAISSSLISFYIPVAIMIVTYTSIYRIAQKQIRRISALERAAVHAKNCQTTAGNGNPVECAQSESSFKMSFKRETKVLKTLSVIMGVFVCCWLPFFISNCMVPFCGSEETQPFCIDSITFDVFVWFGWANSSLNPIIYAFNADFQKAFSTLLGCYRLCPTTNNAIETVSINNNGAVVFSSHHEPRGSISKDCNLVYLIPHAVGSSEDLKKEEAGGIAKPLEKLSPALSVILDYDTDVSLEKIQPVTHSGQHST

With `O=c1ccoc2cc(OCCCN3CCN(c4ccccn4)CC3)ccc12` the Animals (Rattus norvegicus [1]) was 0%, the Animals (Rattus norvegicus [2]) was 0% and the DOPA level (Rattus norvegicus [3]) was 0.28 µg/g. For the same compound, the IC50 [4] was 0.17 µM, the EPS [5] was 0 and the IC50 (Dopamine receptor [6]) was 0.059 µM. It also gave an ED50 [7] of 6 mg/kg, an IC50 (Dopamine receptor [8]) of 1 µM and an ED50 (Rattus norvegicus [9]) of 0.58 mg/kg. The Reversal (Rattus norvegicus [10]) was 100%, the inhibition in vivo at 2.5 mg/kg (Rattus norvegicus [11]) was 93% and the IC50 (D(2) dopamine receptor) was 1.08 µM. For the same compound, the ED50 (Mus musculus) was 1.3 mg/kg and the IC50 (D(1A) dopamine receptor) was 21.7 µM.
